What was measured:
U2OS = assay: Multiplex assay against U2OS; assay type: toxicity, cell-based; details: human
Summary of the method: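 Tubulin, mitochondrial-mass and membrane-permeability phenotypes are per cents of healthy-nucleus cells. Cells were gated by CellPathfinder machine learning into Hoechst high-intensity objects or normal cells, normal cells into healthy, pyknosed or fragmented nuclei, and pyknosed cells into mitotic or apoptotic. Before that, live cells stained at seeding with Hoechst33342, BioTracker Green Microtubule Cytoskeleton Dye, MitoTracker Red and Annexin V Alexa Fluor 680 were imaged on a CQ1 microscope at 37°C and 5% CO2 after compound addition.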

HEK-293T = assay: Incucyte cell viability with HEK293T; assay type: toxicity, cell-based; details: human, 10 µM, compound concentration 10 uM; note: filed as whole numbers so only -1 and 0 and 1 occur
[1] = 12 h, 1 µM, compound concentration 1 uM, replicate 1
[2] = 12 h, 1 µM, compound concentration 1 uM, replicate 2
[3] = 12 h, 10 µM, compound concentration 10 uM, replicate 1
[4] = 12 h, 10 µM, compound concentration 10 uM, replicate 2
[5] = 24 h, 1 µM, compound concentration 1 uM, replicate 1
[6] = 24 h, 1 µM, compound concentration 1 uM, replicate 2
[7] = 24 h, 10 µM, compound concentration 10 uM, replicate 1
[8] = 24 h, 10 µM, compound concentration 10 uM, replicate 2
[9] = 0 h, replicate number 1, timepoint 0 hours
[10] = 6 h, replicate number 1, timepoint 6 hours
[11] = 12 h, replicate number 1, timepoint 12 hours
[12] = 18 h, replicate number 1, timepoint 18 hours
[13] = 24 h, replicate number 1, timepoint 24 hours

CN(C)CCOc1ccc(-c2nc(-c3ccncc3)c(-c3ccc4c(c3)CC/C4=N\O)[nH]2)cc1 [SB590885]
Population Apoptotic (%) (U2OS; [1]): 72% | Population Fragmented Nuclei (%) (U2OS; [1]): 22% | Population Healthy Nuclei (%) (U2OS; [1]): 42% | Population Hoechst High Intensity Objects (%) (U2OS; [1]): 9% | Population Membrane Permeable-Phenotype (%) (U2OS; [1]): 45% | Population Mitochondria Different-Phenotype (%) (U2OS; [1]): 30% | Population Mitotic Cells (%) (U2OS; [1]): 27% | Population Normal (%) (U2OS; [1]): 90% | Population Pyknosed Nuclei (%) (U2OS; [1]): 34% | Population Tubulin-Different-Phenotype (%) (U2OS; [1]): 54% | Total Cell Count (U2OS; [1]): 200 | Population Apoptotic (%) (U2OS; [2]): 88% | Population Fragmented Nuclei (%) (U2OS; [2]): 41% | Population Healthy Nuclei (%) (U2OS; [2]): 34% | Population Hoechst High Intensity Objects (%) (U2OS; [2]): 15% | Population Membrane Permeable-Phenotype (%) (U2OS; [2]): 38% | Population Mitochondria Different-Phenotype (%) (U2OS; [2]): 28% | Population Mitotic Cells (%) (U2OS; [2]): 11% | Population Normal (%) (U2OS; [2]): 84% | Population Pyknosed Nuclei (%) (U2OS; [2]): 23% | Population Tubulin-Different-Phenotype (%) (U2OS; [2]): 51% | Total Cell Count (U2OS; [2]): 155 | Population Apoptotic (%) (U2OS; [3]): 42% | Population Fragmented Nuclei (%) (U2OS; [3]): 5% | Population Hoechst High Intensity Objects (%) (U2OS; [3]): 3% | Population Membrane Permeable-Phenotype (%) (U2OS; [3]): 11% | Population Mitochondria Different-Phenotype (%) (U2OS; [3]): 23% | Population Mitotic Cells (%) (U2OS; [3]): 57% | Population Normal (%) (U2OS; [3]): 96% | Population Pyknosed Nuclei (%) (U2OS; [3]): 7% | Population Tubulin-Different-Phenotype (%) (U2OS; [3]): 26% | Total Cell Count (U2OS; [3]): 149 | Population Apoptotic (%) (U2OS; [4]): 37% | Population Fragmented Nuclei (%) (U2OS; [4]): 6% | Population Healthy Nuclei (%) (U2OS; [4]): 87% | Population Hoechst High Intensity Objects (%) (U2OS; [4]): 10% | Population Membrane Permeable-Phenotype (%) (U2OS; [4]): 14% | Population Mitochondria Different-Phenotype (%) (U2OS; [4]): 28% | Population Mitotic Cells (%) (U2OS; [4]): 62% | Population Normal (%) (U2OS; [4]): 89% | Population Pyknosed Nuclei (%) (U2OS; [4]): 5% | Population Tubulin-Different-Phenotype (%) (U2OS; [4]): 33% | Total Cell Count (U2OS; [4]): 78 | Population Apoptotic (%) (U2OS; [5]): 85% | Population Fragmented Nuclei (%) (U2OS; [5]): 15% | Population Healthy Nuclei (%) (U2OS; [5]): 38% | Population Hoechst High Intensity Objects (%) (U2OS; [5]): 19% | Population Membrane Permeable-Phenotype (%) (U2OS; [5]): 34% | Population Mitochondria Different-Phenotype (%) (U2OS; [5]): 34% | Population Mitotic Cells (%) (U2OS; [5]): 14% | Population Normal (%) (U2OS; [5]): 80% | Population Pyknosed Nuclei (%) (U2OS; [5]): 45% | Population Tubulin-Different-Phenotype (%) (U2OS; [5]): 37% | Total Cell Count (U2OS; [5]): 280 | Population Apoptotic (%) (U2OS; [6]): 91% | Population Fragmented Nuclei (%) (U2OS; [6]): 35% | Population Healthy Nuclei (%) (U2OS; [6]): 25% | Population Hoechst High Intensity Objects (%) (U2OS; [6]): 21% | Population Membrane Permeable-Phenotype (%) (U2OS; [6]): 33% | Population Mitochondria Different-Phenotype (%) (U2OS; [6]): 41% | Population Mitotic Cells (%) (U2OS; [6]): 8% | Population Normal (%) (U2OS; [6]): 78% | Population Pyknosed Nuclei (%) (U2OS; [6]): 38% | Population Tubulin-Different-Phenotype (%) (U2OS; [6]): 30% | Total Cell Count (U2OS; [6]): 196 | Population Apoptotic (%) (U2OS; [7]): 44% | Population Fragmented Nuclei (%) (U2OS; [7]): 5% | Population Healthy Nuclei (%) (U2OS; [7]): 90% | Population Hoechst High Intensity Objects (%) (U2OS; [7]): 2% | Population Membrane Permeable-Phenotype (%) (U2OS; [7]): 12% | Population Mitochondria Different-Phenotype (%) (U2OS; [7]): 21% | Population Mitotic Cells (%) (U2OS; [7]): 55% | Population Normal (%) (U2OS; [7]): 97% | Population Pyknosed Nuclei (%) (U2OS; [7]): 3% | Population Tubulin-Different-Phenotype (%) (U2OS; [7]): 30% | Total Cell Count (U2OS; [7]): 144 | Population Apoptotic (%) (U2OS; [8]): 50% | Population Fragmented Nuclei (%) (U2OS; [8]): 7% | Population Healthy Nuclei (%) (U2OS; [8]): 89% | Population Hoechst High Intensity Objects (%) (U2OS; [8]): 7% | Population Membrane Permeable-Phenotype (%) (U2OS; [8]): 8% | Population Mitochondria Different-Phenotype (%) (U2OS; [8]): 38% | Population Mitotic Cells (%) (U2OS; [8]): 50% | Population Normal (%) (U2OS; [8]): 92% | Population Tubulin-Different-Phenotype (%) (U2OS; [8]): 37% | Total Cell Count (U2OS; [8]): 80 | Growth Rate (HEK-293T; [9]): 1 | Growth Rate (HEK-293T; [10]): 0 | Growth Rate (HEK-293T; [11]): 0 | Growth Rate (HEK-293T; [12]): 0 | Growth Rate (HEK-293T; [13]): 0

N#Cc1cnc(Nc2cc(NC[C@H]3CNCCO3)c(C(F)(F)F)cn2)cn1 [SRA-737]
Population Apoptotic (%) (U2OS; [1]): 18% | Population Fragmented Nuclei (%) (U2OS; [1]): 0% | Population Healthy Nuclei (%) (U2OS; [1]): 89% | Population Hoechst High Intensity Objects (%) (U2OS; [1]): 6% | Population Membrane Permeable-Phenotype (%) (U2OS; [1]): 7% | Population Mitochondria Different-Phenotype (%) (U2OS; [1]): 14% | Population Mitotic Cells (%) (U2OS; [1]): 81% | Population Normal (%) (U2OS; [1]): 93% | Population Pyknosed Nuclei (%) (U2OS; [1]): 9% | Population Tubulin-Different-Phenotype (%) (U2OS; [1]): 26% | Total Cell Count (U2OS; [1]): 249 | Population Apoptotic (%) (U2OS; [2]): 16% | Population Fragmented Nuclei (%) (U2OS; [2]): 4% | Population Healthy Nuclei (%) (U2OS; [2]): 90% | Population Hoechst High Intensity Objects (%) (U2OS; [2]): 9% | Population Membrane Permeable-Phenotype (%) (U2OS; [2]): 10% | Population Mitochondria Different-Phenotype (%) (U2OS; [2]): 18% | Population Mitotic Cells (%) (U2OS; [2]): 83% | Population Normal (%) (U2OS; [2]): 90% | Population Pyknosed Nuclei (%) (U2OS; [2]): 4% | Population Tubulin-Different-Phenotype (%) (U2OS; [2]): 30% | Total Cell Count (U2OS; [2]): 142 | Population Apoptotic (%) (U2OS; [3]): 50% | Population Fragmented Nuclei (%) (U2OS; [3]): 5% | Population Healthy Nuclei (%) (U2OS; [3]): 87% | Population Hoechst High Intensity Objects (%) (U2OS; [3]): 4% | Population Membrane Permeable-Phenotype (%) (U2OS; [3]): 11% | Population Mitochondria Different-Phenotype (%) (U2OS; [3]): 9% | Population Mitotic Cells (%) (U2OS; [3]): 50% | Population Normal (%) (U2OS; [3]): 95% | Population Pyknosed Nuclei (%) (U2OS; [3]): 6% | Population Tubulin-Different-Phenotype (%) (U2OS; [3]): 15% | Total Cell Count (U2OS; [3]): 193 | Population Apoptotic (%) (U2OS; [4]): 23% | Population Fragmented Nuclei (%) (U2OS; [4]): 4% | Population Healthy Nuclei (%) (U2OS; [4]): 85% | Population Hoechst High Intensity Objects (%) (U2OS; [4]): 9% | Population Membrane Permeable-Phenotype (%) (U2OS; [4]): 15% | Population Mitochondria Different-Phenotype (%) (U2OS; [4]): 7% | Population Mitotic Cells (%) (U2OS; [4]): 76% | Population Normal (%) (U2OS; [4]): 90% | Population Pyknosed Nuclei (%) (U2OS; [4]): 10% | Population Tubulin-Different-Phenotype (%) (U2OS; [4]): 16% | Total Cell Count (U2OS; [4]): 143 | Population Apoptotic (%) (U2OS; [5]): 5% | Population Fragmented Nuclei (%) (U2OS; [5]): 0% | Population Membrane Permeable-Phenotype (%) (U2OS; [5]): 5% | Population Mitochondria Different-Phenotype (%) (U2OS; [5]): 12% | Population Mitotic Cells (%) (U2OS; [5]): 94% | Population Pyknosed Nuclei (%) (U2OS; [5]): 5% | Population Tubulin-Different-Phenotype (%) (U2OS; [5]): 31% | Total Cell Count (U2OS; [5]): 330 | Population Apoptotic (%) (U2OS; [6]): 0% | Population Fragmented Nuclei (%) (U2OS; [6]): 2% | Population Healthy Nuclei (%) (U2OS; [6]): 93% | Population Hoechst High Intensity Objects (%) (U2OS; [6]): 3% | Population Membrane Permeable-Phenotype (%) (U2OS; [6]): 6% | Population Mitochondria Different-Phenotype (%) (U2OS; [6]): 23% | Population Mitotic Cells (%) (U2OS; [6]): 100% | Population Normal (%) (U2OS; [6]): 96% | Population Pyknosed Nuclei (%) (U2OS; [6]): 4% | Population Tubulin-Different-Phenotype (%) (U2OS; [6]): 38% | Total Cell Count (U2OS; [6]): 179 | Population Apoptotic (%) (U2OS; [7]): 18% | Population Fragmented Nuclei (%) (U2OS; [7]): 4% | Population Healthy Nuclei (%) (U2OS; [7]): 88% | Population Hoechst High Intensity Objects (%) (U2OS; [7]): 4% | Population Membrane Permeable-Phenotype (%) (U2OS; [7]): 8% | Population Mitochondria Different-Phenotype (%) (U2OS; [7]): 10% | Population Mitotic Cells (%) (U2OS; [7]): 81% | Population Normal (%) (U2OS; [7]): 95% | Population Pyknosed Nuclei (%) (U2OS; [7]): 6% | Population Tubulin-Different-Phenotype (%) (U2OS; [7]): 19% | Total Cell Count (U2OS; [7]): 243 | Population Apoptotic (%) (U2OS; [8]): 50% | Population Fragmented Nuclei (%) (U2OS; [8]): 5% | Population Healthy Nuclei (%) (U2OS; [8]): 87% | Population Hoechst High Intensity Objects (%) (U2OS; [8]): 8% | Population Mitochondria Different-Phenotype (%) (U2OS; [8]): 19% | Population Mitotic Cells (%) (U2OS; [8]): 50% | Population Normal (%) (U2OS; [8]): 91% | Population Tubulin-Different-Phenotype (%) (U2OS; [8]): 12% | Total Cell Count (U2OS; [8]): 168 | Growth Rate (HEK-293T; [9]): 0 | Growth Rate (HEK-293T; [10]): 0 | Growth Rate (HEK-293T; [11]): 0 | Growth Rate (HEK-293T; [12]): 0 | Growth Rate (HEK-293T; [13]): 0

Source: ChEMBL document CHEMBL4689842, “EUbOPEN Chemogenomics Library wave 1” (2021)
